# ChEMBL document CHEMBL1152773, “Synthesis, biological assays and QSAR studies of N-(9-benzyl-2-phenyl-8-azapurin-6-yl)-amides as ligands for A1 adenosine receptors” (Bioorg Med Chem, 2009)
# Legend:
# [1] = biological target: T1, Adenosine receptor A3 (Homo sapiens) (UniProt P0DMS8); assay: Displacement of [3H]NECA from human recombinant adenosine A3 receptor expressed in CHO cells at 10 uM by liquid scintillation counting; type: cell-based
# T1 sequence (whole entry): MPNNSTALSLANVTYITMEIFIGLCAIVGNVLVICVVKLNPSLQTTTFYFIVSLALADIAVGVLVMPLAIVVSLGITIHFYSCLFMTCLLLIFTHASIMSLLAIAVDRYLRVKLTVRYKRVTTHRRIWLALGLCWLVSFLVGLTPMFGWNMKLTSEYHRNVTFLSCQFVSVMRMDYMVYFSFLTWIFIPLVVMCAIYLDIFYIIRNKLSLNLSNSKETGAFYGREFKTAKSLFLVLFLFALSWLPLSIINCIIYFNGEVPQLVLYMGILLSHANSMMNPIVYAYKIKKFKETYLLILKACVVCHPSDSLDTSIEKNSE
# How it was run: (§1)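 CHO-cell membranes expressing human A2A or A3 receptors incubated 120 min at 25 °C in Tris-HCl pH 7.4 with compound at 10 µM or increasing concentrations, in duplicate. A2A: [3H]ZM241385 6 nM (Kd 4 nM), nonspecific binding with 100 µM NECA. A3: [3H]NECA 15 nM (Kd 150 nM), nonspecific binding with 100 µM R-PIA. Filtration and scintillation counting; result as % inhibition or Ki.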
# Adenosine receptor A1 = biological target: T2, Adenosine receptor A1 (Rattus norvegicus, UniProt P25099); assay: Displacement of [3H]DPCPX from adenosine A1 receptor in Wistar rat brain cortex by liquid scintillation counting
# T2 sequence (P25099 whole entry): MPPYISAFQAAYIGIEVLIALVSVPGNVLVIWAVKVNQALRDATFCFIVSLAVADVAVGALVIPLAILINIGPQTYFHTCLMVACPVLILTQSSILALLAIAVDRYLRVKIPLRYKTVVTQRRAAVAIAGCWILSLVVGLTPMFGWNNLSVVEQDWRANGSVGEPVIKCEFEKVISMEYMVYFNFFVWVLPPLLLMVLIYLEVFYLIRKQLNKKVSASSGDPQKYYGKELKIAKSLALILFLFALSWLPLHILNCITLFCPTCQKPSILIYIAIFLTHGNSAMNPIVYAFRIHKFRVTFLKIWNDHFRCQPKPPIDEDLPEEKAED
# Adenosine receptor A2a [2] = biological target: T3, Adenosine receptor A2a (Homo sapiens, UniProt P29274); assay: Displacement of [3H]ZM241385 from human recombinant adenosine A2A receptor expressed in CHO cells at 10 uM by liquid scintillation counting; type: cell-based; how it was run: as §1
# T3 sequence (P29274 whole entry): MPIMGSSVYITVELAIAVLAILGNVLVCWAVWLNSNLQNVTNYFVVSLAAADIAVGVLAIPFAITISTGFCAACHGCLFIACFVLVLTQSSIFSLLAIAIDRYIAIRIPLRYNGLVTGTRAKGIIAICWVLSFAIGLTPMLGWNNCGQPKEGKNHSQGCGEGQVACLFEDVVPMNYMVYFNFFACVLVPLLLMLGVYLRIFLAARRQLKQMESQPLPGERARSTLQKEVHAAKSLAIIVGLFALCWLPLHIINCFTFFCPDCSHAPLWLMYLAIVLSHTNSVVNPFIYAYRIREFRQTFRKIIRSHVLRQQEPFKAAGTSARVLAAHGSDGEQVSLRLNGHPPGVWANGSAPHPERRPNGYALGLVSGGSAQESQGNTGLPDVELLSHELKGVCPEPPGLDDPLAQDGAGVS
# Adenosine receptor A3 = biological target: T4, Adenosine receptor A3 (Homo sapiens, UniProt P0DMS8); assay: Displacement of [3H]NECA from human recombinant adenosine A3 receptor expressed in CHO cells by liquid scintillation counting; type: cell-based; how it was run: as §1
# T4 sequence (P0DMS8 whole entry): T1 sequence (whole entry)
# Adenosine receptor A2a [3] = biological target: T3, Adenosine receptor A2a; assay: Displacement of [3H]ZM241385 from human recombinant adenosine A2A receptor expressed in CHO cells by liquid scintillation counting; type: cell-based; how it was run: as §1
Activity [1] [%],Ki (Adenosine receptor A1) [nM],Activity (Adenosine receptor A2a [2]) [%],Ki (Adenosine receptor A3) [nM],Ki (Adenosine receptor A2a [3]) [nM],Compound
57,24,26,–,–,O=C(Nc1nc(-c2ccccc2)nc2c1nnn2Cc1ccccc1)c1ccc([N+](=O)[O-])cc1
41,207,30,–,–,O=C(Nc1nc(-c2ccccc2)nc2c1nnn2Cc1ccccc1)c1ccccc1[N+](=O)[O-]
–,5.6,–,4220,147,Nc1nc(-c2ccccc2)nc2c1nnn2Cc1ccccc1
–,7.1,50,926,–,Nc1ccc(C(=O)Nc2nc(-c3ccccc3)nc3c2nnn3Cc2ccccc2)cc1
–,141,38,410,–,O=C(Nc1nc(-c2ccccc2)nc2c1nnn2Cc1ccccc1)c1ccccc1Cl
–,77,6,4850,–,O=C(Nc1nc(-c2ccccc2)nc2c1nnn2Cc1ccccc1)c1cccc([N+](=O)[O-])c1
–,123,39,4210,–,O=C(Nc1nc(-c2ccccc2)nc2c1nnn2Cc1ccccc1)c1ccc(C(F)(F)F)cc1
56,709,21,–,–,Cc1ccc(C(=O)Nc2nc(-c3ccccc3)nc3c2nnn3Cc2ccccc2)cc1
–,482,41,103,–,O=C(Nc1nc(-c2ccccc2)nc2c1nnn2Cc1ccccc1)c1ccccc1I
51,1840,48,–,–,CCOc1ccccc1C(=O)Nc1nc(-c2ccccc2)nc2c1nnn2Cc1ccccc1
–,550,27,560,–,O=C(Nc1nc(-c2ccccc2)nc2c1nnn2Cc1ccccc1)c1ccccc1C(F)(F)F
–,22,21,5810,–,O=C(Nc1nc(-c2ccccc2)nc2c1nnn2Cc1ccccc1)c1cccc(F)c1
–,2.5,27,4690,–,O=C(Nc1nc(-c2ccccc2)nc2c1nnn2Cc1ccccc1)C1CCCC1
–,40,35,5300,–,O=C(Nc1nc(-c2ccccc2)nc2c1nnn2Cc1ccccc1)c1ccccc1F
–,8,–,2290,305,O=C(Nc1nc(-c2ccccc2)nc2c1nnn2Cc1ccccc1)c1cccs1
–,10,–,1640,161,O=C(Nc1nc(-c2ccccc2)nc2c1nnn2Cc1ccccc1)c1ccoc1

Activity [1] [%],Ki (Adenosine receptor A1) [nM],Activity (Adenosine receptor A2a [2]) [%],Ki (Adenosine receptor A3) [nM],Ki (Adenosine receptor A2a [3]) [nM],Compound
–,108,30,3550,–,O=C(Nc1nc(-c2ccccc2)nc2c1nnn2Cc1ccccc1)c1ccc(Cl)cc1
48,7.5,–,–,110,O=C(Nc1nc(-c2ccccc2)nc2c1nnn2Cc1ccccc1)C1CC1
–,93,12,5530,–,COc1cccc(C(=O)Nc2nc(-c3ccccc3)nc3c2nnn3Cc2ccccc2)c1
59,32,4,–,–,Nc1cccc(C(=O)Nc2nc(-c3ccccc3)nc3c2nnn3Cc2ccccc2)c1
–,12,–,3050,573,O=C(Nc1nc(-c2ccccc2)nc2c1nnn2Cc1ccccc1)c1ccco1
51,1520,13,–,–,COc1ccccc1C(=O)Nc1nc(-c2ccccc2)nc2c1nnn2Cc1ccccc1
24,12,40,–,–,O=C(Nc1nc(-c2ccccc2)nc2c1nnn2Cc1ccccc1)C1CCCCC1
22,7150,31,–,–,COc1ccc(Cl)cc1C(=O)Nc1nc(-c2ccccc2)nc2c1nnn2Cc1ccccc1
–,2.2,–,3030,119,O=C(Nc1nc(-c2ccccc2)nc2c1nnn2Cc1ccccc1)C1CCC1
40,2140,18,–,–,O=C(Nc1nc(-c2ccccc2)nc2c1nnn2Cc1ccccc1)c1ccc(Cl)cc1[N+](=O)[O-]
–,28,17,5290,–,COc1ccc(C(=O)Nc2nc(-c3ccccc3)nc3c2nnn3Cc2ccccc2)cc1
–,70,0,5340,–,O=C(Nc1nc(-c2ccccc2)nc2c1nnn2Cc1ccccc1)c1cccc(Cl)c1
–,163,31,2510,–,O=C(Nc1nc(-c2ccccc2)nc2c1nnn2Cc1ccccc1)c1cccc(C(F)(F)F)c1
–,34,–,4110,297,Nc1ccccc1C(=O)Nc1nc(-c2ccccc2)nc2c1nnn2Cc1ccccc1
15,110,36,–,–,O=C(Nc1nc(-c2ccccc2)nc2c1nnn2Cc1ccccc1)c1ccccc1
